Assay results: ChEMBL document CHEMBL4014306, “Pyrazolopyrimidines as Potent Stimulators for Transient Receptor Potential Canonical 3/6/7 Channels” (J Med Chem, 2017)
Calls of active or inactive are those of the source. The calls are words filed in the database; no cut-off is given here.

Tests used:
Type in all cases: cell-based
HEK293 = test: Induction of intracellular calcium level in HEK293 cells at 30 uM measured for 2.5 mins by Fluo-4-AM dye based FLIPR assay; details: human, hek293, 2.5 min
[1] = biological target: T1, Short transient receptor potential channel 3 (Rattus norvegicus) (UniProt Q9JMI9); test: Agonist activity at TRPC3 in rat primary glomerular mesangial cells assessed as increase in intracellular calcium level at 1 uM in presence of TRPC inhibitor […] by Fluo4-AM dye-based fluorescence assay
T1 sequence (whole entry): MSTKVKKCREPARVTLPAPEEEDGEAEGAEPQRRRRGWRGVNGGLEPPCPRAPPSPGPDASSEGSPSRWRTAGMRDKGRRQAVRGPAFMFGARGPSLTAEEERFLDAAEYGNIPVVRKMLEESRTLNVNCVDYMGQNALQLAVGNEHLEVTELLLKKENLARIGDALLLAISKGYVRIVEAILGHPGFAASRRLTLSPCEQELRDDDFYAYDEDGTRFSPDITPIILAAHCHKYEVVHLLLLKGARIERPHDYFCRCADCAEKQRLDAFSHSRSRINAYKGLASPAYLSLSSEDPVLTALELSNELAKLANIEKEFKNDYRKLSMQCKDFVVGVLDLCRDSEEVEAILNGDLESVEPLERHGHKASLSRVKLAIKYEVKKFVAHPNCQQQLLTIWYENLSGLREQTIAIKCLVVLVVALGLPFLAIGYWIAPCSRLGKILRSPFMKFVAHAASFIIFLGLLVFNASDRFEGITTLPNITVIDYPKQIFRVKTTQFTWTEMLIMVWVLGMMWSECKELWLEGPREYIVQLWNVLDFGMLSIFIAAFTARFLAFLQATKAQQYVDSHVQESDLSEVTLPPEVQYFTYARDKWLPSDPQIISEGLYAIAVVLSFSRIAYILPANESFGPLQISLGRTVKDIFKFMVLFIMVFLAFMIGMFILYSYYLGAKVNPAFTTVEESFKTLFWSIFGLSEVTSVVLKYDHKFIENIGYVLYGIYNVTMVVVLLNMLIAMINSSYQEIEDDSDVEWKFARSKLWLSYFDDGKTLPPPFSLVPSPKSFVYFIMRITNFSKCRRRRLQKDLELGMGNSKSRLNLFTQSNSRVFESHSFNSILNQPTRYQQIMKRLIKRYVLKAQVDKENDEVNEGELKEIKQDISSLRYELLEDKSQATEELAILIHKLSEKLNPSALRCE
Procedure, shortened: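 Rat glomerular mesangial cells, isolated by graded sieving from male Sprague–Dawley rats, collagenase-digested, cultured in RPMI 1640 with 17% FBS. Grown overnight on coverslips, then loaded with 10 μM Fluo4-AM and 0.02% pluronic F-127 for 1 h at 37 °C in 1 mM Ca2+ saline, pH 7.4. Compound at 1 μM. Confocal imaging, ex 488/em 515 nm, read as F/F0. For the 2-APB condition, 30 μM 2-APB for 2 min beforehand and kept during compound application.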

[2] = biological target: T2, Transient receptor potential cation channel subfamily M member 5 (Homo sapiens) (UniProt Q9NZQ8); test: Inhibition of human TRPM5 expressed in HEK293 cells assessed as decrease in carbachol-evoked membrane depolarization at 22 uM preincubated for 2 mins followed by carbachol addition measured for 2.5 mins by FLIPR membrane potential dye-based fluorescence assay relative to control
T2 sequence (whole entry): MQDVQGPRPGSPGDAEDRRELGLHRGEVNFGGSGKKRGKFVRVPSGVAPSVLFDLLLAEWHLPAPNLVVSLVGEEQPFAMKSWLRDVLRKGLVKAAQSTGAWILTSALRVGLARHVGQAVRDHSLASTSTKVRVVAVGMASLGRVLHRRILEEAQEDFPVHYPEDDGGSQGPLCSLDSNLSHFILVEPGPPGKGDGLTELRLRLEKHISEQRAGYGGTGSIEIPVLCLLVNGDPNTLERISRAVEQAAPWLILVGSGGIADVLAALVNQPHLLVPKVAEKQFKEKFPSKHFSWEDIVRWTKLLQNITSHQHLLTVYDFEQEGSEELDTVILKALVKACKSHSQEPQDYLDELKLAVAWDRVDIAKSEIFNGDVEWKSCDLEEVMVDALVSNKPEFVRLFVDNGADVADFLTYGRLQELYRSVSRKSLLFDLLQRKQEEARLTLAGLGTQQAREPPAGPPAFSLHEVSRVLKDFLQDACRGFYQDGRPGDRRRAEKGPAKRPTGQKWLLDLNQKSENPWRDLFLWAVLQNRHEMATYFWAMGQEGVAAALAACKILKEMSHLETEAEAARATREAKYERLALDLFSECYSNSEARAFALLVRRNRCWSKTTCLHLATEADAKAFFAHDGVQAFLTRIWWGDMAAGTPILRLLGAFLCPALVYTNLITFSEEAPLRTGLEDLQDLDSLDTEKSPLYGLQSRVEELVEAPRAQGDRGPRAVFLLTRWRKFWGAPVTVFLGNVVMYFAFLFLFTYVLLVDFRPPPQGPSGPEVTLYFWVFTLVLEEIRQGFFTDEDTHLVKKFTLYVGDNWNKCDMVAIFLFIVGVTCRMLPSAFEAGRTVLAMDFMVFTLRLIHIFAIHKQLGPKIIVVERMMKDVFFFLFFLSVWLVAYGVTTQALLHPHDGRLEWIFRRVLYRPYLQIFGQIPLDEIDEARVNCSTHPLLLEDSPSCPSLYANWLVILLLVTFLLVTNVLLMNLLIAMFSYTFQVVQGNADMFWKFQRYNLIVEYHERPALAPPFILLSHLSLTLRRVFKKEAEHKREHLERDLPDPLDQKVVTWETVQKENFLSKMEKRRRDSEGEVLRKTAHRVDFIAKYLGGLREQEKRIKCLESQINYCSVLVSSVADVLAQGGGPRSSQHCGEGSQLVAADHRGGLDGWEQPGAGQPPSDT
Procedure, shortened: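 Same TRP panel as for the stimulation tests, with FMP dye for TRPC4 and M5 and Fluo8-AM for TRPA1, V1 and M8. Compound applied for 2 min before the channel agonist (TRPC4: 1 μM DAMGO). Inhibition of the agonist response measured on a FlexStation at 32 °C.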

With `CCOC(=O)N1CCC(c2cc(O)n3nc(C)c(-c4ccc(F)cc4)c3n2)CC1` the Activity (HEK293) was “Non-Toxic”.

In the case of `Cc1nn2c(O)cc(C3CCN(C(=O)OCc4ccccc4)CC3)nc2c1-c1ccc(F)cc1`, the Activity [1] is reported as “inactive”.

Work on `CCOC(=O)N1CCC(c2cc(O)n3nc(C)c(-c4ccc(C(F)(F)F)cc4)c3n2)CC1` yielded an inhibition [2] of less than 20%.
